Reference: ChEMBL document CHEMBL1132379, “2-thioether 5'-O-(1-thiotriphosphate)adenosine derivatives as new insulin secretagogues acting through P2Y-Receptors” (J Med Chem, 1999)

Tests used:
P2Y purinoceptor 1 [1] = molecular target: T1, P2Y purinoceptor 1 (Meleagris gallopavo, UniProt P49652); assay: Agonistic activity for P2Y purinoceptor 1 of turkey erythrocyte membranes; type: functional
How it was run: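 [³H]myoinositol-labeled washed turkey erythrocytes (18–24 h, 37 °C), membranes made by hypotonic lysis; phospholipase C measured as total [³H]inositol phosphates (ion-exchange) after 5 min at 30 °C with GTPγS, pH 7.0 Hepes medium. EC50 from four-parameter logistic fit; at least three experiments with different membrane preparations, duplicate assays.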

P2Y purinoceptor 1 [2] = molecular target: T1, P2Y purinoceptor 1; assay: Compound was evaluated for its agonistic activity towards P2Y purinoceptor 1 in turkey erythrocyte membranes; NE=No effect; type: functional, cell membranes
How it was run: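 Turkey erythrocytes labeled 18–24 h at 37 °C with 2-[3H]myoinositol in inositol-free DMEM, then lysed in hypotonic buffer (5 mM sodium phosphate pH 7.4, 5 mM MgCl2, 1 mM EGTA) to make membranes. Phospholipase C was assayed with GTPγS and graded nucleotide concentrations at 30 °C for 5 min, pH 7.0 Hepes medium. Total [3H]inositol phosphates were measured by ion-exchange chromatography. EC50 came from four-parameter logistic fits, ≥3 experiments on separate membrane preparations, duplicate assays.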

T1 sequence (P49652 whole entry): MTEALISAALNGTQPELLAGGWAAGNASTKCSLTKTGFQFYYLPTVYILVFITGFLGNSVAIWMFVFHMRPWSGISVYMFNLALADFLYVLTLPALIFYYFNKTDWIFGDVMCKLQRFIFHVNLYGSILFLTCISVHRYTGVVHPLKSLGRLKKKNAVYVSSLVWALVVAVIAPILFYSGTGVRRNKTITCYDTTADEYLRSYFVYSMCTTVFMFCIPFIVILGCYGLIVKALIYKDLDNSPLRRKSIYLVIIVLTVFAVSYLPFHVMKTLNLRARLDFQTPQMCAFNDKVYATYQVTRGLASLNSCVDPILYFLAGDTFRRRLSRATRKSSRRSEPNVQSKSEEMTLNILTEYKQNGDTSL

| Structure (SMILES) | EC50 (P2Y purinoceptor 1 [1]) [nM] | EC50 (P2Y purinoceptor 1 [2]) |
| --- | --- | --- |
| CCCCCCSc1nc(N)c2ncn([C@@H]3O[C@H](COP(O)(=S)OP(=O)(O)OP(=O)(O)O)[C@@H](O)[C@H]3O)c2n1 (stereo in doubt; 5aA) | 17 | – |
| Nc1ncnc2c1ncn2C1O[C@H](COP(O)(=S)OP(=O)(O)OP(=O)(O)O)[C@@H](O)[C@H]1O (stereo partly drawn) | 6280 | – |
| CCCCCCSc1nc(N)c2ncn(C3O[C@H](COP(O)(O)=S)[C@@H](O)[C@H]3O)c2n1 (stereo partly drawn) | 2790 | – |
| Nc1ncnc2c1ncn2[C@@H]1O[C@H](COP(O)(O)=S)[C@@H](O)[C@H]1O | – | Not Active |
| CCCCCCSc1nc(N)c2ncn(C3O[C@H](COP(=O)(O)OP(=O)(O)OP(=O)(O)O)[C@@H](O)[C@H]3O)c2n1 (stereo partly drawn) | 10 | – |
| Nc1ncnc2c1ncn2[C@@H]1O[C@H](COP(=O)(O)OP(=O)(O)OP(=O)(O)O)[C@@H](O)[C@H]1O [ADENOSINE TRIPHOSPHATE] | 6350 | – |
| CCCCCCSc1nc(N)c2ncn([C@@H]3O[C@H](COP(O)(=S)OP(=O)(O)OP(=O)(O)O)[C@@H](O)[C@H]3O)c2n1 (stereo in doubt; 5aB) | 21 | – |

More lines, main results first:

| EC50 (P2Y purinoceptor 1 [1]) [nM] | Structure (SMILES) | EC50 (P2Y purinoceptor 1 [2]) |
| --- | --- | --- |
| 890 | Nc1nc(SCCc2ccc([N+](=O)[O-])cc2)nc2c1ncn2[C@@H]1O[C@H](COP(O)(=S)OP(=O)(O)OP(=O)(O)O)[C@@H](O)[C@H]1O (stereo in doubt; 5bB) | – |
| 2360 | Nc1nc(SCCc2ccc([N+](=O)[O-])cc2)nc2c1ncn2[C@@H]1O[C@H](COP(O)(O)=S)[C@@H](O)[C@H]1O | – |
| 3000 | Nc1nc(SCCc2ccc([N+](=O)[O-])cc2)nc2c1ncn2C1O[C@H](COP(=O)(O)O)[C@@H](O)[C@H]1O (stereo partly drawn) | – |
| 510 | Nc1nc(SCCc2ccc([N+](=O)[O-])cc2)nc2c1ncn2[C@@H]1O[C@H](COP(O)(=S)OP(=O)(O)OP(=O)(O)O)[C@@H](O)[C@H]1O (stereo in doubt; 5bA) | – |
| 12 | Nc1nc(SCCc2ccc([N+](=O)[O-])cc2)nc2c1ncn2C1O[C@H](COP(=O)(O)OP(=O)(O)OP(=O)(O)O)[C@@H](O)[C@H]1O (stereo partly drawn) | – |
| 60 | CCCCCCSc1nc(N)c2ncn([C@@H]3O[C@H](COP(=O)(O)O)[C@@H](O)[C@H]3O)c2n1 | – |
